# pEC50: −log10 of the molar value. Active and inactive are the calls of the source. The calls are words filed in the database; no cut-off is given here.
# Legend:
# MCF7 = test: Antiproliferative activity against human MCF7 cells assessed as cell viability at 50 uM after 72 hrs by MTT assay; format: functional; details: MCF7, 72 h, read-out: Activity
# Summary of the method: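 MTT viability assay in CCRF-CEM and MCF-7 cells after 72 h exposure at 25, 50, 100 and 200 µM. Results are relative to control cells without inhibitor in 0.5% DMSO. Done in triplicate; values are means ± SD of three independent experiments.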
# CCRF-CEM = test: Antiproliferative activity against human CCRF-CEM cells after 72 hrs by MTT assay; format: functional, cell-based
# Summary of the method: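 EC50 was derived from a repeat 72 h MTT assay in CCRF-CEM or MCF-7 cells. It is the concentration killing 50% of tumour cells compared with control cells incubated without inhibitor in 0.5% DMSO.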
# Candida albicans [1] = test: Growth inhibition of Candida albicans ATCC 90028 at 2 ug/ml incubated for 18 hrs at 35 degC by broth microdilution method relative to control; format: functional; details: ATCC 90028, 18 h, read-out: GI
# Candida albicans [2] = test: Growth inhibition of Candida albicans ATCC 90028 at 0.5 ug/ml incubated for 18 hrs at 35 degC by broth microdilution method relative to control; format: functional; details: ATCC 90028, 18 h, read-out: GI
# Candida albicans [3] = test: Growth inhibition of Candida albicans ATCC 90028 at 0.125 ug/ml incubated for 4 hrs at 35 degC by broth microdilution method relative to control; format: functional; details: ATCC 90028, 4 h, read-out: GI
# Candida albicans [4] = test: Growth inhibition of Candida albicans ATCC 90028 at 0.0625 ug/ml incubated for 18 hrs at 35 degC by broth microdilution method relative to control; format: functional; details: ATCC 90028, 18 h, read-out: GI
# Candida albicans [5] = test: Induction of apoptosis in Candida albicans ATCC 90028 protoplast assessed as early apoptotic cells at 20 uM after 48 hrs Annexin V-FITC/propidium iodide staining based flow cytometric analysis (reference value: 3.00 +/- 1.65%); format: functional
# Candida albicans [6] = test: Induction of apoptosis in Candida albicans ATCC 90028 protoplast assessed as late apoptotic cells at 20 uM after 48 hrs Annexin V-FITC/propidium iodide staining based flow cytometric analysis (reference value: 0.3 +/- 0.30%); format: functional
# Candida albicans [7] = test: Disruption of cell wall in Candida albicans SC5314 assessed as decrease in chitin level after 18 hrs by calcofluor white staining-based flow cytometric analysis; format: functional, organism-based
# Candida albicans [8] = test: Antifungal activity against Candida albicans ATCC 90028 assessed as reduction in cell viability at 8 uM at after 48 hrs in presence of ergosterol by XTT assay; format: functional
# Candida albicans [9] = test: (§1) Antifungal activity against Candida albicans ATCC 90028 infected in Galleria mellonella larvae infected with 20 uM compound pre-treated cell suspensions assessed as larvae survival incubated in dark for 144 hrs at 30 degC and measured every 24 hrs (reference value: 80%); format: functional
# Candida albicans [10] = test: Antifungal activity against Candida albicans ATCC 90028 infected in Galleria mellonella larvae infected with 20 uM compound pre-treated cell suspensions assessed as melanization incubated in dark for 144 hrs at 30 degC and measured every 24 hrs (reference value: 65%); format: functional
# Candida albicans [11] = test: as §1, with “reduction in fungal cell nodules” for “larvae survival incubated”, “by hematoxylin and eosin staining-based light microscopic analysis” for “(reference value: 80%)”; format: functional, organism-based
# Candida albicans [12] = test: Antibiofilm activity in Candida albicans ATCC 90028 assessed as increase in chitin distribution within biofilm cells at 20 uM after 18 hrs by calcofluor white staining-based confocal laser scanning microscopic analysis; format: functional, organism-based
# Candida albicans [13] = test: Antibiofilm activity in Candida albicans ATCC 90028 assessed as late apoptotic morphological changes by measuring reddish-orange fluorescence at 20 uM after 18 hrs by acridine orange/ethidium bromide staining-based confocal laser scanning fluorescence microscopic analysis; format: functional, organism-based
# Candida albicans [14] = test: Disruption of cell wall in Candida albicans SC5314 assessed as decrease in chitin level by measuring chitin mean staining index at 20 uM after 18 hrs by calcofluor white staining-based flow cytometric analysis (reference value: 496 +/- 51); format: functional
# Vero = test: Cytotoxicity in African green monkey Vero cells at 256 ug/ml incubated for 3 to 18 hrs by XTT assay; format: cell-based; details: chlorocebus sabaeus
# Candida albicans [15] = test: Effect on dilpoid nuclei level in Candida albicans ATCC 90028 planktonic forms at 16 ug/ml by ethidium bromide staining based gel electrophoresis and confocal laser scanning microscopy; format: functional, organism-based
# Candida albicans [16] = test: Fungicidal activity against Candida albicans ATCC 90028 assessed as reduction in cell viability in RPMI medium in presence of sorbitol; format: functional
# Candida albicans [17] = test: Fungicidal activity against Candida albicans ATCC 90028 assessed as reduction in cell viability in RPMI medium in absence of sorbitol; format: functional
# Candida albicans [18] = test: Inhibition of biofilm formation of Candida albicans ATCC 90028 up to 248 uM […] by XTT assay; format: functional, organism-based
# Candida albicans [19] = test: Induction of apoptosis in Candida albicans ATCC 90028 protoplast assessed as viable cells at 248 uM after 48 hrs Annexin V-FITC/propidium iodide staining based flow cytometric analysis (reference value: 96.38 +/- 2.05%); format: functional
# Candida albicans [20] = test: Induction of apoptosis in Candida albicans ATCC 90028 protoplast assessed as early apoptotic cells at 248 uM after 48 hrs Annexin V-FITC/propidium iodide staining based flow cytometric analysis (reference value: 3.00 +/- 1.65%); format: functional
# Candida albicans [21] = test: Induction of apoptosis in Candida albicans ATCC 90028 protoplast assessed as necrotic cells at 248 uM after 48 hrs Annexin V-FITC/propidium iodide staining based flow cytometric analysis (reference value: 0.33 +/- 0.20%); format: functional
# Candida albicans [22] = test: Antifungal activity against Candida albicans ATCC 90028 assessed as reduction in cell viability at 38 uM after 48 hrs in presence of ergosterol by XTT assay; format: functional
# Candida albicans [23] = test: (§2) Antifungal activity against Candida albicans ATCC 90028 infected in Galleria mellonella larvae infected with 31 uM compound pre-treated cell suspensions assessed as larvae survival incubated in dark for 144 hrs at 30 degC and measured every 24 hrs (reference value: 80%); format: functional
# Galleria mellonella = test: Toxicity in Candida albicans ATCC 90028 infected Galleria mellonella larvae infected with 31 uM compound pre-treated cell suspensions assessed as improvement in larvae health index scores incubated in dark for 144 hrs at 30 degC and measured every 24 hrs; format: organism-based; details: in vivo
# Candida albicans [24] = test: as §2, with “reduction in larval hemocytes” for “larvae survival”, “by hematoxylin and eosin staining-based light microscopic analysis” for “(reference value: 80%)”; format: functional, organism-based
# Candida albicans [25] = test: as §2, with “reduction in fungal burden” for “larvae survival incubated”, “by hematoxylin and eosin staining-based light microscopic analysis” for “(reference value: 80%)”; format: functional, organism-based
# Candida albicans [26] = test: Antibiofilm activity in Candida albicans ATCC 90028 assessed as late apoptotic morphological changes by measuring reddish-orange fluorescence at 248 uM after 18 hrs by acridine orange/ethidium bromide staining-based confocal laser scanning fluorescence microscopic analysis; format: functional, organism-based
# Summary of the method: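 Unfixed biofilm cells were dual-stained in situ with acridine orange and ethidium bromide, each at 100 µg/mL. Confocal fluorescence and DIC imaging scored green AO nuclei, crescent-shaped chromatin, reddish-orange late apoptotic/necrotic cells and EB uptake, against untreated control biofilm. […]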
compound,measurement,setting,value
CC(Cn1cnc2c1c(=O)n(C)c(=O)n2C)OCc1cn(CCCn2nc3c(Br)c(Br)c(Br)c(Br)c3n2)nn1 (stereo unspecified),viability at 50 µM,MCF7,59.8%
same,pEC50,CCRF-CEM,5.19
same,inhibition of growth at 2 µg/mL,Candida albicans [1],99.9%
same,inhibition of growth at 0.5 µg/mL,Candida albicans [2],99.2%
same,inhibition of growth at 0.125 µg/mL,Candida albicans [3],99%
same,inhibition of growth at 0.0625 µg/mL,Candida albicans [4],99.2%
same,Activity,Candida albicans [5],2.87%
same,Activity,Candida albicans [6],0.22%
same,Activity,Candida albicans [7],Dose-dependent effect
same,Activity,Candida albicans [8],68%
same,survival at 20 µM,Candida albicans [9],100%
same,Activity,Candida albicans [10],80%
same,Activity,Candida albicans [11],Active
same,Activity,Candida albicans [12],Active
same,Activity,Candida albicans [13],Active
same,Activity_index,Candida albicans [14],370
same,Activity,Vero,Toxic
same,Activity,Candida albicans [15],inactive
same,MFC,Candida albicans [16],10 µM
same,MFC,Candida albicans [17],5 µM
CC(CN1c2ccccc2Sc2ccccc21)OC(=O)OC(C)Cn1cnc2c1c(=O)n(C)c(=O)n2C (stereo unspecified),viability at 50 µM,MCF7,38.3%
same,inhibition of growth at 2 µg/mL,Candida albicans [1],100%
same,inhibition of growth at 0.5 µg/mL,Candida albicans [2],99.9%
same,inhibition of growth at 0.125 µg/mL,Candida albicans [3],99.1%
same,inhibition of growth at 0.0625 µg/mL,Candida albicans [4],99.7%
same,inhibition,Candida albicans [18],inactive
same,Activity,Candida albicans [19],2.8%
same,Activity,Candida albicans [20],1.2%
same,Activity,Candida albicans [21],95.9%
same,Activity,Candida albicans [22],92%
same,survival at 31 µM,Candida albicans [23],95%
same,Activity,Galleria mellonella,Toxic
same,Activity,Candida albicans [24],Active
same,Activity,Candida albicans [25],Active
same,Activity,Candida albicans [26],Active
same,Activity,Vero,Toxic
